{
  "source": "ChEMBL document CHEMBL4428081",
  "about": "“Selective AKR1C3 Inhibitors Potentiate Chemotherapeutic Activity in Multiple Acute Myeloid Leukemia (AML) Cell Lines” (ACS Med Chem Lett, 2016)",
  "key": {"HL-60 [1]": {"test_system": "HL-60", "test": "Cytotoxicity against human HL60 cells assessed as reduction in cell viability up to 100 uM at 72 hrs by MTS assay", "type": "functional, cell-based", "method_in_brief": "(§1)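 HL-60 human acute promyelocytic leukemia cells exposed to AKR1C3 inhibitor alone, with no chemotherapeutic, over a range up to 100 μM. Lower working range was 0.1–1 μM. Read-out was cell viability relative to untreated control.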"}, "KG-1a [2]": {"test_system": "KG-1a", "test": "Cytotoxicity against human KG1a cells expressing AKR1C3 assessed as reduction in cell viability at >25 uM at 72 hrs by MTS assay", "type": "functional, cell-based"}, "[3]": {"biological_target": "T1, Aldo-keto reductase family 1 member C3 (Homo sapiens) (UniProt P42330)", "T1 sequence (whole entry)": "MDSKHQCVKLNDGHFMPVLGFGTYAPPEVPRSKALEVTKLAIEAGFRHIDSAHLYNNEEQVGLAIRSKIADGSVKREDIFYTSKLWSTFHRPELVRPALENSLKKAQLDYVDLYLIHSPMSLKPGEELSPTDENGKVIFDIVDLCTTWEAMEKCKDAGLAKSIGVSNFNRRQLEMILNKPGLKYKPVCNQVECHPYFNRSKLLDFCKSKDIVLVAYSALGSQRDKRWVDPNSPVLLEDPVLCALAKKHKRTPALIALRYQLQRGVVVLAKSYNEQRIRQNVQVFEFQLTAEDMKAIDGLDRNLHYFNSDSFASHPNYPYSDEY", "test": "Inhibition of AKR1C3 in human HL60 cells assessed as potentiation of etoposide-induced cytotoxicity by measuring reduction in cell viability at 0.1 uM coincubated with etoposide at 1 uM after 72 hrs by MTS assay (reference value: 40%)", "type": "cell-based", "method_in_brief": "(§2)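 HL-60 or KG1a cells were coincubated with inhibitor and etoposide for 72 h, then cell viability was read. Values are mean ± SD (n = 6). Treatments were compared with control by two-tailed t test.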"}, "[4]": {"biological_target": "T1, Aldo-keto reductase family 1 member C3 (Homo sapiens)", "test": "Inhibition of AKR1C3 in human KG1a cells assessed as potentiation of etoposide-induced cytotoxicity by measuring reduction in cell viability at 0.1 uM coincubated with etoposide at 1 uM after 72 hrs by MTS assay", "type": "cell-based", "method_in_brief": "as §2"}, "[5]": {"biological_target": "T1, Aldo-keto reductase family 1 member C3 (Homo sapiens)", "test": "Inhibition of AKR1C3 in human HL60 cells assessed as potentiation of etoposide-induced cytotoxicity by measuring reduction in cell viability pre-treated with 0.1 to 1 uM compound for 24 hrs followed by 1 uM etoposide exposure for additional 72 hrs by MTS assay", "type": "cell-based"}, "HL-60 [6]": {"test_system": "HL-60", "test": "Cytotoxicity against human HL60 cells assessed as reduction in cell viability at 50 uM at 72 hrs by MTS assay", "type": "functional, cell-based", "method_in_brief": "as §1"}, "HL-60 [7]": {"test_system": "HL-60", "test": "Cytotoxicity against human HL60 cells assessed as reduction in cell viability at 0.1 to 1 uM at 72 hrs by MTS assay", "type": "functional", "method_in_brief": "as §1"}, "KG-1a [8]": {"test_system": "KG-1a", "test": "Cytotoxicity against human KG1a cells expressing AKR1C3 assessed as reduction in cell viability at 1 uM at 72 hrs by MTS assay", "type": "functional"}, "[9]": {"biological_target": "T1, Aldo-keto reductase family 1 member C3 (Homo sapiens)", "test": "Inhibition of AKR1C3 in human HL60 cells assessed as potentiation of etoposide-induced cytotoxicity by measuring reduction in cell viability at 0.1 uM coincubated with etoposide at 0.5 uM after 72 hrs by MTS assay (reference value: 20%)", "type": "cell-based", "method_in_brief": "as §2"}, "HL-60 [10]": {"test_system": "HL-60", "test": "Downregulation of AKR1C3 expression in human HL60 cells at 1 to 10 uM after 72 hrs by Western blot analysis", "type": "functional, cell-based", "method_in_brief": "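KG1a and HL-60 cells were incubated with inhibitor at 1, 5 and 10 μM. AKR1C3 expression levels were determined after 48 h and 72 h incubation.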"}},
  "note": "The source made the active and inactive calls. No cut-off for these calls is given here.",
  "data": [
    {"smiles": "CC(C)=CCc1ccc(/C=C/C(=O)O)cc1OC(=O)CCc1ccccc1", "values": [
      {"measurement": "Activity", "setting": "HL-60 [1]", "value": "inactive"},
      {"measurement": "Activity", "setting": "KG-1a [2]", "value": "Active"},
      {"measurement": "Activity", "setting": "[3]", "value": 80, "unit": "%"},
      {"measurement": "Activity", "setting": "[4]", "value": 54, "unit": "%"},
      {"measurement": "Activity", "setting": "[5]", "value": "80 to 95", "unit": "%"}
    ]},
    {"smiles": "CC(C)=CCc1ccc(/C=C/C(=O)O)cc1NC(=O)CCc1ccccc1", "values": [
      {"measurement": "Activity", "setting": "HL-60 [6]", "value": "Active"},
      {"measurement": "Activity", "setting": "HL-60 [7]", "value": 8, "unit": "%"},
      {"measurement": "Activity", "setting": "KG-1a [8]", "value": 20, "unit": "%"},
      {"measurement": "Activity", "setting": "[3]", "value": 52, "unit": "%"},
      {"measurement": "Activity", "setting": "[9]", "value": 45, "unit": "%"},
      {"measurement": "Activity", "setting": "[4]", "value": 40, "unit": "%"},
      {"measurement": "Activity", "setting": "[5]", "value": "80 to 95", "unit": "%"},
      {"measurement": "Activity", "setting": "HL-60 [10]", "value": "Active"}
    ]}
  ]
}
